Where two headings read alike, the source gives them in different places.
Key:
[1] = Plasma lispro pharmacokinetics after subcutaneous injection, healthy subjects; assay type: in vivo, human; details: healthy subjects (n=6), 10 units s.c., mean ± SD
How it was run: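 Venous blood was drawn every 10 min for 3 h, then every 20 min, after a 10-unit subcutaneous abdominal lispro dose under a euglycemic clamp. Type 2 diabetic subjects had first received an overnight IV insulin infusion. Samples went into citrate tubes with protease inhibitors, were spun at 4°C, snap-frozen and stored at −80°C. Lispro was measured by specific radioimmunoassay in duplicate. Noncompartmental analysis gave Cmax, AUC0-∞, Cl and dose ratios; non-normal data were log-transformed.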

[2] = system: obese subjects with type 2 diabetes; assay: Euglycemic clamp; assay type: in vivo, human; details: obese type 2 diabetes
[3] = assay type: in vivo, human; details: for AUC0-∞/D, AUC0-∞ to dose ratio / Cmax/D, Cmax to dose ratio / Cl, clearance / Mean resistance time / Vz, volume of distribution / Cmax, maximum plasma concentration / Tmax, time to maximal concentration / t½, half-life: obese type 2 diabetes (n=7), mean ± SD; for Cl, clearance / Mean resistance time / Vz, volume of distribution / t½, half-life: noncompartmental; for Cmax, maximum plasma concentration / Tmax, time to maximal concentration: plasma RIA; for t½, half-life: plasma
healthy subjects = assay: Euglycemic clamp; assay type: in vivo, human; details: 10 units s.c.
How it was run: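 Healthy volunteers fasted overnight from 8:00 p.m., then received a single 10-unit lispro dose by pen with an 8-mm needle. It went into abdominal subcutaneous fat 8 cm above the umbilicus and 10 cm from the midline. Plasma glucose was read every 5 min and clamped at 5–6 mmol/l with IV 20% dextrose for 8 h. GIRmax, tGIRmax and GItot came from GIR–time data; GIR was also plotted against plasma lispro concentration.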

lispro
AUC0-∞/D, AUC0-∞ to dose ratio [1]: 1.190 ± 0.302 min/L
Cmax/D, Cmax to dose ratio [1]: 0.0091 ± 0.0007 L
Cl, clearance ([1]; noncompartmental): 0.88 ± 0.21 L/min
Mean resistance time ([1]; noncompartmental): 119 ± 21 min
Vz, volume of distribution ([1]; noncompartmental): 67 ± 16 L
Cmax, maximum plasma concentration ([1]; plasma RIA): 523 ± 42 pmol/L
Tmax, time to maximal concentration ([1]; plasma RIA): 48.3 ± 4.1 min
AUC0-∞, area under the lispro plasma concentration curve ([1]; plasma RIA, noncompartmental): 68,462 ± 17,346 pmol/min/l
t½, half-life ([1]; plasma, noncompartmental): 67 ± 15 min
GIRmax as % of the value measured in healthy subjects ([2]; 10 units s.c., P < 0.0001): 7%
GItot as % of the value measured in healthy subjects ([2]; 10 units s.c., P < 0.0001): 4%
prolongation of tGIRmax versus healthy subjects ([2]; 10 units s.c., P < 0.0001): 1 h
average difference between Tmax and tGIRmax ([2]; 10 units s.c., P < 0.0007 versus healthy): 74 min
average difference between Tmax and tGIRmax ([2]; 30 units s.c.): 86 min
average difference between Tmax and tGIRmax ([2]; 50 units s.c.): 115 min
Cmax/D lower in subjects with type 2 diabetes than in healthy subjects ([3]; 10 units s.c., P < 0.001): 41%
AUC0-∞/D, AUC0-∞ to dose ratio ([3]; 10 units s.c.): 1.056 ± 0.264 min/L
Cmax/D, Cmax to dose ratio ([3]; 10 units s.c.): 0.0054 ± 0.0005 L
Cl, clearance ([3]; 10 units s.c.): 0.99 ± 0.22 L/min
Mean resistance time ([3]; 10 units s.c.): 180 ± 65 min
Vz, volume of distribution ([3]; 10 units s.c.): 118 ± 34 L
Cmax, maximum plasma concentration ([3]; 10 units s.c.): 310 ± 28 pmol/L
Tmax, time to maximal concentration ([3]; 10 units s.c.): 55.7 ± 14.0 min
t½, half-life ([3]; 10 units s.c.): 100 ± 34 min
AUC0-∞/D, AUC0-∞ to dose ratio ([3]; 30 units s.c.): 1.140 ± 0.188 min/L
Cmax/D, Cmax to dose ratio ([3]; 30 units s.c.): 0.0047 ± 0.0012 L
Cl, clearance ([3]; 30 units s.c.): 0.90 ± 0.14 L/min
Mean resistance time ([3]; 30 units s.c.): 196 ± 30 min
Vz, volume of distribution ([3]; 30 units s.c.): 104 ± 53 L
Cmax, maximum plasma concentration ([3]; 30 units s.c.): 808 ± 218 ^‖ pmol/l
Tmax, time to maximal concentration ([3]; 30 units s.c.): 88.6 ± 21.9 min
t½, half-life ([3]; 30 units s.c.): 97 ± 38 min
AUC0-∞/D, AUC0-∞ to dose ratio ([3]; 50 units s.c.): 1.296 ± 0.208 min/L
Cmax/D, Cmax to dose ratio ([3]; 50 units s.c.): 0.0046 ± 0.0012 L
Cl, clearance ([3]; 50 units s.c.): 0.79 ± 0.13 L/min
Mean resistance time ([3]; 50 units s.c.): 236 ± 49 min
Vz, volume of distribution ([3]; 50 units s.c.): 107 ± 46 L
Cmax, maximum plasma concentration ([3]; 50 units s.c.): 1,313 ± 346 ^‖ ^# pmol/l
t½, half-life ([3]; 50 units s.c.): 136 ± 72 min
delay of Tmax ([3]; obese type 2 diabetes, 50 units versus 10 units, P < 0.001): 74 min
average difference between Tmax and tGIRmax (healthy subjects): 19 min
initial GIR response (healthy subjects; at insulin concentrations nearing 40 pmol/l): 2.22 mg/kg/min

— publication PMC2992178 (Diabetes Care, 2010)
